# Assay results pooled from the literature.
# Each line is one published result; the experiments were not run side by side.
# HTR2B: 5-hydroxytryptamine receptor 2B (HTR2B, Homo sapiens, UniProt P41595)
# HTR2C: 5-hydroxytryptamine receptor 2C (HTR2C, Homo sapiens, UniProt P28335)
Structure (SMILES),target,observed,action,method,tested at,measurement,result
CC(C)CC(=O)OC[C@H]1O[C@@](C#N)(c2ccc3c(N)ncnn23)[C@H](O)[C@@H]1O,HTR2B,cell-free assay,,,20 µM,inhibition,10%
[2H]c1c([2H])c([C@]2([2H])CCCN2C(=O)C(C)(C)Oc2ccc3cn[nH]c3c2)c([2H])c([2H])c1C([2H])([2H])[2H],"Serine/threonine-protein kinase DCLK3 (DCLK3, Homo sapiens, UniProt Q9C098)",binding,,competition with immobilised ligand,1 µM,remaining binding,86%
CCOC(=O)Cc1c2c3c(cc(OC)c(OC)c3c3cc(OC)c(OC)cc13)CCN2C,HTR2C,ligand displacement,,radioligand,10 µM,inhibition,6%
Nc1ncnc2c1ncn2[C@@H]1O[C@H](C[C@@H](N)CC[C@H](N)C(=O)O)[C@@H](O)[C@H]1O,"mRNA cap guanine-N(7) methyltransferase (RNMT, Homo sapiens, UniProt O43148)",enzyme activity,inhibitor,,12.21 nM,inhibition,13.7%
CC[C@H](C)[C@H](NC(=O)[C@H](CO)NC(=O)[C@H](Cc1ccc(O)cc1)NC(=O)[C@H](CC(=O)O)NC(=O)[C@H](CO)NC(=O)[C@@H](NC(=O)[C@H](Cc1ccccc1)NC(=O)[C@@H](NC(=O)CNC(=O)[C@H](CCC(=O)O)NC(=O)[C@@H](C)NC(=O)[C@@H](N)Cc1ccc(O)cc1)[C@@H](C)O)[C@@H](C)CC)C(=O)N[C@@H](C)C(=O)N[C@@H](CCSC)C(=O)N[C@@H](CC(=O)O)C(=O)N[C@@H](CCCCN)C(=O)N[C@H](C(=O)N[C@@H](Cc1c[nH]cn1)C(=O)N[C@@H](CCC(N)=O)C(=O)N[C@@H](CCC(N)=O)C(=O)N[C@@H](CC(=O)O)C(=O)N[C@@H](Cc1ccccc1)C(=O)N[C@H](C(=O)N[C@@H](CC(N)=O)C(=O)N[C@@H](Cc1c[nH]c2ccccc12)C(=O)N[C@@H](CC(C)C)C(=O)N[C@@H](CC(C)C)C(=O)N[C@@H](C)C(=O)N[C@@H](CCC(N)=O)C(=O)NCC(=O)N1CCC[C@H]1C(=O)N[C@@H](CO)C(=O)N[C@@H](CO)C(=O)NCC(=O)N[C@@H](C)C(=O)N1CCC[C@H]1C(=O)N1CCC[C@H]1C(=O)N1CCC[C@H]1C(=O)N[C@@H](CO)C(=O)N[C@@H](CCCCN)C(N)=O)C(C)C)[C@@H](C)CC,"Glucagon receptor (Mus musculus, UniProt Q61606)",cAMP,agonist,,,Emax,< 20%
COc1cc2c(cc1OC)-c1c(OC)c(OC)cc3c1[C@H](C2)N(C)CC3,HTR2B,ligand displacement,,radioligand,10 µM,inhibition,92%
c1cncc([C@@H]2CCCN2)c1,"Neuronal acetylcholine receptor; alpha3/beta4 (Rattus norvegicus, UniProt P04757+P12392)",ligand displacement,,radioligand,50 µM,inhibition,69.1%
COc1cc(C(F)(F)F)c(OC)cc1C1CCCNC1 (stereo not shown),HTR2B,G protein activation,agonist,BRET,,Emax,84%
CN1CCC[C@H]1c1cccnc1,HTR2B,ligand displacement,,,50 µM,inhibition,-8.78%
COc1cc2cc3c4c(cc(OC)c(OC)c4c2cc1OC)CCN3C,HTR2C,ligand displacement,,radioligand,10 µM,inhibition,-1%
